Measurements published in ChEMBL document CHEMBL1123854, “Dissociation of hypolipidemic and antiplatelet actions from adverse myotonic effects of clofibric acid related enantiomers” (J Med Chem, 1987).

Key:
Rattus norvegicus [1] = species on record: Rattus norvegicus; assay: Liver cholesterol level in male Sprague-Dawley rats (fed with high cholesterol semisynthetic diet) after 1 week of treatment.; assay type: functional
Summary of the method: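 Rats prefed high-cholesterol semisynthetic diet 1 week, then stratified by serum cholesterol into groups of six. Dosed 0.3 mmol/kg intragastrically twice daily in 0.25% methylcellulose for 1 week; controls got vehicle. Livers removed after exsanguination; cholesterol measured in lipid extracts. Mean ± SD, six rats.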

Rattus norvegicus [2] = species on record: Rattus norvegicus; assay: Serum cholesterol level in male Sprague-Dawley rats (fed with high cholesterol semisynthetic diet) after 4 days of treatment.; assay type: functional, organism-based
Summary of the method: (§1)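 Male Sprague-Dawley rats on a high-cholesterol semisynthetic diet for 1 week, then stratified-randomized into groups of six. Dosing was 0.3 mmol/kg twice daily by intragastric route in 0.25% methylcellulose for 1 week; controls received vehicle. Serum cholesterol was measured after 4 and 7 days of dosing. Values are mean ± SD of six rats.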

Rattus norvegicus [3] = species on record: Rattus norvegicus; assay: Serum cholesterol level in male Sprague-Dawley rats (fed with high cholesterol semisynthetic diet) after 7 days of treatment; assay type: functional, organism-based; summary of the method: as §1
Rattus norvegicus [4] = species on record: Rattus norvegicus; assay: Serum cholesterol level in male Sprague-Dawley rats (fed with high cholesterol semisynthetic diet)before the treatment.; assay type: functional, organism-based
Summary of the method: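 Male Sprague-Dawley rats fed a high-cholesterol semisynthetic diet for 1 week. Blood was drawn from the orbital plexus under ether anaesthesia before dosing (day -1) for serum cholesterol, which was used to stratify-randomize groups of six. Values are mean ± SD of six rats.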

Homo sapiens [5] = species on record: Homo sapiens; assay: Inhibition against platelet aggregation induced by adenosine diphosphate (ADP) in vitro; assay type: functional
Summary of the method: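 Human platelet-rich plasma from drug-free volunteers; compound preincubated 1 min before ADP (1–3 μM, lowest level giving maximal transmittance change). Aggregation followed by aggregometer for 6 min; IC50 for inhibition of the second phase of maximal aggregation, mean ± SEM, n = 4–10 donors.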

Homo sapiens [6] = species on record: Homo sapiens; assay: Inhibition against platelet aggregation induced by arachidonic acid(AA) in vitro; assay type: functional
Summary of the method: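 Human platelet-rich plasma from drug-free volunteers; compound preincubated 1 min before arachidonic acid (300–500 μM, lowest level giving maximal transmittance change). Aggregation read by aggregometer over 4 min; IC50 for inhibition of maximal aggregation, mean ± SEM, n = 4–10 donors.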

Rattus norvegicus [7] = species on record: Rattus norvegicus; assay: Inhibition against chloride conductance in rat extensor digitorum longus(EDL) muscle fibers in vitro; assay type: functional
Summary of the method: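 Rat EDL fibres (Charles River Sprague-Dawley, normal diet) studied in vitro by square-pulse microelectrode method in normal and chloride-free medium at several drug concentrations. Chloride conductance = membrane conductance in normal minus chloride-free solution. Conductance–concentration curves fit to single-site binding equation by nonlinear least squares to give IC50 ± SD; 7–79 fibres from 2–16 muscles per concentration.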

Row | SMILES | Liver cholesterol (Rattus norvegicus [1]) | Serum cholesterol (Rattus norvegicus [2]) [mg/dL] | Serum cholesterol (Rattus norvegicus [3]) [mg/dL] | Serum cholesterol (Rattus norvegicus [4]) [mg/dL] | IC50 (Homo sapiens [5]) [µM] | IC50 (Homo sapiens [6]) [µM] | IC50 (Rattus norvegicus [7]) [µM]
1 | CC(C)(Oc1ccc(Cl)cc1)C(=O)O [CLOFIBRIC ACID] | 41.9 mg (g of tissue)-1 | 113 | 149 | 271 | 1240 | > 4000 | –
2 | CC[C@H](Oc1ccc(Cl)cc1)C(=O)O | 37.2 mg (g of tissue)-1 | 174 | 193 | 278 | 1180 | 1600 | –
3 | C[C@H](Oc1ccc(Cl)cc1)C(=O)O | 45.4 mg (g of tissue)-1 | 107 | 184 | 279 | 998 | 1120 | –
4 | CC[C@@H](Oc1ccc(Cl)cc1)C(=O)O | 34.8 mg (g of tissue)-1 | 158 | 184 | 275 | 686 | 721 | > 230
5 | C[C@@H](Oc1ccc(Cl)cc1)C(=O)O | 40.8 mg (g of tissue)-1 | 116 | 119 | 276 | 201 | 253 | > 230
